An excerpt weighted towards active compounds, which were near 2.1% of everything screened.
miR122 inh: miR-122 inhibition in Huh7 cells | Huh7 miR-122 Renilla luciferase sensor, 48 h; neutral wells = 0, positive control = 100 | activation (reporter increase), % at 12.5 µM | 340,000 tested, 0.3% active | AID 602342;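 active = mean replicate activation score at least 90 and every replicate individually at or above 90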;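 also: higher luciferase means less miR-122 activity so hits act as miR-122 inhibitors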
CAL PDZ FP-1: blocks peptide binding to the human CAL PDZ domain. Q9HD26. AID 602252. 300,000 tested, 0.92% active. purified CAL PDZ, TMR-peptide fluorescence polarization, 1 h. inhibition, % at 24.9 µM;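 active = mean inhibition of at least 30% with at least half of replicates also reaching 30%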;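 also: 0% = DMSO neutral control and 100% = excess unlabeled competitor peptide PRC23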
SR-BI DiI inh: blocks mouse SR-BI lipid uptake from DiI-HDL. Q61009. ldlA[mSR-BI] CHO cells, DiI-HDL uptake fluorescence, 3 h. inhibition, % at 12.5 µM. 320,000 tested, 0.96% active;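 active = mean replicate inhibition of at least 70% and a set share of replicates each scoring 70 or more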;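 also: 0% = median of neutral control wells and 100% = median of positive control wells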
Target sequence (Q61009 whole entry, looked up): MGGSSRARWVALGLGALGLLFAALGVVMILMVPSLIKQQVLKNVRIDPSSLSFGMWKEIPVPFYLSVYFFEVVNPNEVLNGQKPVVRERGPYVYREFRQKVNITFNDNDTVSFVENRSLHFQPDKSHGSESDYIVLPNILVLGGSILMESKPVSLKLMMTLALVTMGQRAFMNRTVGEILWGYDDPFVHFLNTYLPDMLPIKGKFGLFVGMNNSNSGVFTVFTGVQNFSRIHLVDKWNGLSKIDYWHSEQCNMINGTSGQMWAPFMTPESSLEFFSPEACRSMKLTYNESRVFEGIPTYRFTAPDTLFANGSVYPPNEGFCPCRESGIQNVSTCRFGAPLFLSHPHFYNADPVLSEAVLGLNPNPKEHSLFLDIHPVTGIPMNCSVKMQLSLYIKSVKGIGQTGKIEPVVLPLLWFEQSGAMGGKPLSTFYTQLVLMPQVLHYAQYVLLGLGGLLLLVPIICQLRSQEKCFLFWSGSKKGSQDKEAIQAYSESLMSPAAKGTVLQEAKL
ARNT TACC3 PPI: disrupts binding between human ARNT and TACC3 | AlphaScreen His-ARNT PAS-B/GST-TACC3 binding, luminescence; TACC3 fragment carries E629A point mutation | Q9Y6A5 | inhibition, % at 9.99 µM | 390,000 tested, 0.66% active;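 active = mean inhibition of replicates at least 50% and at least half of replicates each reaching 50%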;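 also: 0% = complete ARNT plus TACC3 wells and 100% = ARNT alone without TACC3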
SR-BI DiI-HDL act: activators of SR-BI mediated HDL lipid uptake; CHO ldlA[mSR-BI] cells, DiI-HDL uptake fluorescence, 3 h; 100 = double the neutral-control signal; activation, % at 12.5 µM; 320,000 tested, 0.096% active; AID 504775;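 active = mean replicate activation of at least 60% and every replicate at or above 60%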;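 also: 0% = median plate neutral-control signal and 100% = twice that signal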
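Test system: SR-BI-overexpressing, LDLR-lacking CHO cells; Also added: labelled HDL, 10 µg/mL; Measured by: bottom-read cell fluorescence after medium removal, ex 550/em 595 nm; Timing: 3 h uptake period with compound, 37 °C; Buffer or medium: F12, 0.5% BSA, 25 mM HEPES; Doses: single compound concentration, delivered by pin transfer.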
CAL PDZ FP-2: human CAL PDZ-peptide interaction inhibition; Q9HD26; purified CAL PDZ, TMR-peptide fluorescence polarization, 1 h; inhibition, % at 20 µM; 330,000 tested, 0.02% active; AID 504414;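 active = highest replicate inhibition of at least 40%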;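 also: plate controls were DMSO neutral control wells for no effect and unlabeled competitor peptide control wells for full effect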
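Control set: unlabelled peptide and DMSO controls / Material: purified CerCALP PDZ construct / Timing: 1 h incubation at room temperature before polarization reading / Doses: 20 µM, one dose / Detection: fluorescence polarization (mP)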
AlphaScreen ctr: interferes with AlphaScreen signal, flagging false ARNT-TACC3 hits. AID 651705. AC50, µM (highest dose often 68 µM), for inactives: at the top dose activity change, negative = signal decrease. 1,200 tested, 50% active. His-ARNT PASB-GST AlphaScreen artifact counter-screen, luminescence. shares compounds with ARNT TACC3 PPI;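 active = every separate test run was called active for a drop in luminescence, with AC50 within twice the top valid dose, actives reach about 71 µM in these data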
Starred values were filed as active, the others as inactive; x = not tested or not shown; + = active, no number; [ ] = remark or other dose.

SMILES | miR122 inh | CAL PDZ FP-1 | SR-BI DiI inh | ARNT TACC3 PPI | SR-BI DiI-HDL act | CAL PDZ FP-2 | AlphaScreen ctr
Cc1nc2ccccc2c(=O)n1-c1ccc([N+](=O)[O-])cc1 | -4.6 | -2.8 | 16.8 | 4.5 | -16.8 | x | x
CCCCn1c(NC(=O)c2ccco2)c(C(=O)OCC)c2nc3ccccc3nc21 | -8.6 | -0.6 | -6.9 | 29.9* | 6.9 | 0.2 | -14.1%
COc1cc(OC)c(OC)cc1CN1CCN(C(=O)COc2ccc3ccccc3c2)CC1 | -19.8 | 0.5 | x | 10.6 | x | -2.8 | x
O=C(N/N=C/c1c(O)n(CCc2ccc(F)cc2)c(=O)[nH]c1=O)c1ccccc1 | -2.6 | x | x | x | x | x | x
COc1ccc(Cc2c(O)[nH]c(=O)[nH]c2=O)c(OC)c1 | x | -5.3 | x | 14.9* | x | -2.8 | -3.7%
COC(=O)[C@H]1[C@H](CO)[C@H]2Cn3c(ccc(-c4ccc(F)cc4)c3=O)[C@@H]1N2Cc1cccnc1 | x | x | x | -2.2 | x | x | x
COc1ccc(-c2cc(=NCCC(=O)O)c3cc(C)ccc3o2)cc1 | -6.4 | x | -2.0 | 30.2* | 2.0 | -0.9 | -29.9%
CCOC(=O)c1cc2c(cn1)[C@@H](CCO)NC2 | x | -0.8 | -7.2 | 55.5* | 7.2 | -0.2 | -6.4%
CCCCOCCCn1c(N)c(C(=O)OCCOC)c2nc3ccccc3nc21 | -5.0 | -6.5 | -7.7 | 68.2* | 7.7 | x | -10.4%
O=C(CN1CCCCC1)NCC(=O)Nc1ccc(Br)cc1C(=O)c1ccccc1 | 6.0 | -7.4 | 19.2 | -1.9 | -19.2 | -0.6 | x
COCCCn1c(N)c(C(=O)NCCC(C)C)c2nc3ccccc3nc21 | -8.7 | 1.5 | -6.8 | + | 6.8 | -0.9 | -2.2%
COc1cc2c(c(OC)c1OC)-c1ccc(O)c(=O)cc1[C@@H](N)CC2 | -4.0 | -2.3 | -7.0 | 57.8* | 7.0 | 0.5 | -34.9%
O=C(O)[C@H]1[C@H](CO)[C@H]2Cn3c(ccc(-c4cccc(F)c4)c3=O)[C@@H]1N2CCc1ccccc1 | 0.8[16.7 µM] | x | x | 3.0 | x | x | x

Screening data (PubChem BioAssay)
